An excerpt weighted towards active compounds, which were near 3.3% of everything screened.
HTR1E agonist: activates the human 5-HT1E serotonin receptor. P28566. CHO 5-HT1E Ga15 NFAT-bla reporter, FRET; 0% DMSO wells, 100% control agonist wells. activation, % at 6 µM. actives 0.69% (n = 65,000);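 active = activation above a set limit, the screen-wide mean activation plus 3 SD, cut at about 8.5% in these data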;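 also: 100% = positive control agonist at 1 µM giving full maximal response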
5HT1a ag: 5-HT1a (human) receptor agonism; P08908; CHO 5-HT1a Ga15 NFAT-bla reporter, FRET ratio; 0% basal, 100% maximal reference agonist; activation, % at 10 µM; actives 0.56% (n = 65,000); AID 567;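 active = activation above the screen-wide mean activation plus 3 SD, cut at about 19% in these data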;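 also: 0% = DMSO wells and 100% = 5-CT at EC100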
Target sequence (P08908 whole entry, looked up): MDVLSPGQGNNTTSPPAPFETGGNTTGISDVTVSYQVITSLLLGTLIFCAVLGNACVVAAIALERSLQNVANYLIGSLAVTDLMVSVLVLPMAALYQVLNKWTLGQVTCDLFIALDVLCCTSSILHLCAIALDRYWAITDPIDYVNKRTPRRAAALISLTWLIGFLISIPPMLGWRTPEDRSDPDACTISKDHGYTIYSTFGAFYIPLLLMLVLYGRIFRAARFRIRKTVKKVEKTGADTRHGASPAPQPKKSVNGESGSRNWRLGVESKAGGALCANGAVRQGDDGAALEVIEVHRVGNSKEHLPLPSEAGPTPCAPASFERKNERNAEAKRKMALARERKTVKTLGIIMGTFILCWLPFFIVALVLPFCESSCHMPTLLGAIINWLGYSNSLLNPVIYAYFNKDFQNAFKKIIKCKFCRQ
HTR1E antagonist: 5-HT1E (human) receptor antagonism. P28566. CHO 5-HT1E Ga15 NFAT-bla reporter, FRET, antagonist. inhibition, % at 6 µM. actives 0.99% (n = 65,000). AID 571;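 active = inhibition above a set limit, the mean inhibition across every tested compound plus 3 SD, cut at about 29% in these data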;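 also: signal is the 460 over 535 nm emission ratio of beta-lactamase substrate; 0% = agonist plus DMSO wells and 100% = wells without agonist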
5HT1a antag: 5-HT1a (human) receptor antagonism; P08908; CHO 5-HT1a Ga15 NFAT-bla reporter, antagonist mode; inhibition, % at 10 µM; actives 0.68% (n = 62,000);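 active = inhibition above the mean of all tested compounds plus 3 SD, cut at about 43% in these data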;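 also: receptor stimulated by 5-CT agonist at 100 nM near EC80; beta-lactamase reporter measured by ratiometric fluorescence of a cleavable substrate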
Jurkat viability: reduces viability or proliferation of Jurkat cells | AID 463 | Jurkat E6.1 viability, ATP luminescence, 48 h | actives 1.2% (n = 56,000) | inhibition, % at 4 µM;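 active = inhibition above the mean inhibition of all tested compounds plus 3 SD, cut at about 28% in these data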
HEK293 NFkB inh: lowers PMA/ionomycin-induced NF-kB signal in HEK293 cells; HEK-293 NF-kB luciferase reporter, luminescence; inhibition, % at 3 µM; actives 0.21% (n = 62,000); AID 465;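 active = inhibition above the mean of all tested compounds plus 3 SD, cut at about 40% in these data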;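 also: 0% = stimulated DMSO wells and 100% = 10 µM reference inhibitor 5653914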
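System: NF-kB luciferase reporter HEK-293 cells | Replication: Single test | Control set: DMSO vs reference inhibitor | Evaluation: % inhibition | Schedule: 1 h pretreatment, 16 h stimulation, 37 °C | Probe or stimulus: PMA with ionomycin | Compound dosing: One dose, 3 µM | Detection: Luciferase luminescence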
* hit, by the source's call; / = no result given.

SMILES	HTR1E agonist	5HT1a ag	HTR1E antagonist	5HT1a antag	Jurkat viability	HEK293 NFkB inh
Cc1ccc(N2CCn3c2nc2c3c(=O)n(CCc3ccccc3)c(=O)n2C)cc1	-0.2	-3.0	-8.9	-0.9	-0.5	15.5
CCCSc1nnc(NC(=O)Nc2ccc(F)cc2)s1	0.3	-0.7	32.3*	/	/	/
Cc1ccccc1-c1c(C)oc2cc(O)ccc2c1=O	-0.3	-0.2	9.6	19.6	9.6	10.4
COc1c2ccoc2nc2c(OC)c(OCC(O)C(C)(C)O)ccc12 (centres undefined)	0.0	-4.8	-2.5	-0.3	-4.3	5.4
COc1ccc(OC)c(C(=O)c2ccc(C(=O)N3CCCCC3)cc2)c1	0.2	24.6*	8.5	0.5	7.2	10.9
CCN(CC)CCCN1C(=O)c2oc3ccccc3c(=O)c2C1c1cc(OC)ccc1OC (centres undefined)	0.2	-0.8	3.3	-17.6	-9.1	27.0
CCN(CC)C(=O)C1CCCc2c1[nH]c1ccc(Cl)cc21 (centres undefined)	0.2	-1.5	-0.8	1.0	39.9*	23.5
Fc1cc(Br)ccc1Nc1nc2ccccc2n2nnnc12	15.1*	2.8	-10.9	-15.6	3.9	1.0
O=S(=O)(NCc1ccncc1)c1ccc(Br)s1	0.1	-0.5	9.0	10.7	93.6*	42.2*
C/C(=C1/SC(N2CCCC2)=NC1=O)c1ccc(Br)cc1	-1.2	0.0	-1.0	-7.6	23.0	-10.3
CCCCC(=O)Nc1ccc(Cl)cn1	-0.4	-1.5	3.9	3.5	3.7	19.2
Cn1c(C(=O)NCc2cccs2)cc2oc3ccccc3c21	-0.6	-1.6	4.3	10.7	28.8*	18.9
CCCCn1c(NC(=O)c2ccccc2Cl)c(C#N)c2nc3ccccc3nc21	8.5	26.6*	6.8	-12.6	22.4	10.7
Cc1ccc2[nH]c3c(c2c1)CCCC3C(N)=O (centres undefined)	-0.6	-1.8	-5.6	/	/	/
COc1cccc(NC(=O)N2CCN(c3cccc(C)c3C)CC2)c1	30.0*	-1.6	-1.2	0.2	1.0	12.3
CCOC(=O)c1c(C)c(C(=O)Nc2ccc3c(c2)OCCO3)c(C)n1CC	-0.6	-4.0	-0.6	24.7	48.5*	11.8
O=C(NCc1cccs1)c1nc2c(nnn2Cc2ccccc2Cl)c(=O)[nH]1	0.0	0.4	-3.2	-15.1	39.8*	53.1*
CC(C)Cc1nnc(NC(=O)CSc2ncn[nH]2)s1	6.3	112.0*	2.2	-8.3	-0.2	7.7
CCC(CC)C(=O)Nc1cc(C)c2c(=O)oc3ccccc3c2n1	0.5	2.0	30.7*	-50.9	-3.7	-2.1
CCn1c(=O)cc(SCC(=O)NCCCN2CCN(c3ccc(F)cc3)CC2)c2ccccc21	0.5	3.7	-8.0	46.6*	/	12.9
COc1cc2cc(C)c(SCC(=O)N3CCOCC3)nc2cc1OC	1.6	0.3	2.9	0.5	2.0	21.9
Clc1ccc(OCCN2CCN(c3ncnc4sccc34)CC2)cc1	0.5	0.2	7.7	17.1	44.1*	62.4*
Cn1c(C(=O)NCCCN2CCOCC2)cc2c(=O)n(C)c3ccccc3c21	0.9	-2.5	3.2	-7.6	-4.3	9.9
Cc1nn(-c2ccccc2)c(Cl)c1C1C(C#N)=C(N)Oc2n[nH]c(C)c21 (centres undefined)	0.0	1.6	10.0	11.1	-1.8	44.5*
Cc1cc(=O)oc(C)c1C(=O)NCCCN1CCN(c2ccccc2F)CC1	27.9*	0.9	23.5	77.3*	/	17.6
SMILES	HTR1E agonist	5HT1a ag	HTR1E antagonist	5HT1a antag	Jurkat viability	HEK293 NFkB inh
CCN(c1ccccc1)S(=O)(=O)c1ccc(Oc2ccc(-n3ccnc3)cc2)nc1	-1.7	2.6	12.1	5.0	13.2	98.3*
Cc1cccc2cc(COC(=O)C3CCCCC3)c(=O)[nH]c12	-1.3	-1.0	5.0	-3.6	5.4	17.0
Cn1c(C(=O)N2CCCC(C(=O)NCc3ccc4c(c3)OCO4)C2)cc2sccc21 (centres undefined)	0.9	-2.9	-11.4	-9.8	-3.1	8.2
CC(C)(C)OC(=O)NCCCCCc1nnc(SCC(=O)Nc2cccc(Cl)c2)o1	0.0	-6.8	3.1	1.0	0.9	-1.0
CC1(C)Cc2c(c(=S)nc(-c3ccccc3)n2CCOCCO)CO1	17.7*	-0.3	7.5	-19.8	/	1.2
Cc1nc(NC2=NCN(CCCN3CCOCC3)CN2)nc2c(C)cccc12	15.0*	-0.7	-13.6	-11.1	-3.4	5.2
Cc1ccc(-c2cnc(N)n2C)cc1C	37.7*	3.3	-6.4	10.8	1.3	16.1
CCn1c(=O)cc(SCC(=O)NCCN2CCN(Cc3ccccc3)CC2)c2ccccc21	-0.1	-4.6	4.5	13.6	9.5	4.9
CCCCOc1ccccc1NC(=O)Cn1c(-c2nonc2N)nc2ccccc21	2.6	-2.6	71.1*	62.5*	33.3*	37.9
N#CC1=C(N)Oc2n[nH]c(-c3ccc(F)cc3)c2C1c1cccc(OC(=O)N2CCOCC2)c1 (centres undefined)	-0.4	0.0	-7.2	1.0	/	11.4
CCOC(=O)N1CCN(c2c(NCc3ccccc3OC)c(=O)c2=O)CC1	-0.1	-1.0	11.7	8.3	0.8	5.1
CCN(C1CCCCC1)S(=O)(=O)c1ccc(S(=O)(=O)NCCc2ccncc2)cc1	-0.2	0.5	9.8	-16.2	-0.6	13.9
COc1ccccc1N1CCN(c2ccc(-c3ccccc3)nn2)CC1	-0.2	-1.2	51.2*	37.9	/	8.0
CCOC(=O)Nc1ccc2c(c1)N(C(=O)CCN(C)C)c1ccccc1S2	0.9	-1.2	19.1	45.6*	6.8	4.8
COc1ccc(-c2cc(C(F)(F)F)nc(S(=O)(=O)CCC(=O)N3CCOCC3)n2)cc1	-0.4	-1.2	3.3	11.6	-3.5	9.7
CCOc1ccccc1N1CC(O)=C(c2nc3ccccc3s2)C1=N	-0.6	-1.7	9.1	26.7	78.2*	29.8
CC(C)(C)OC(=O)N1CCN(c2ccc(NC(=O)c3cc4ccccc4oc3=O)cc2)CC1	-1.7	-0.6	0.9	9.3	/	14.2
Cn1c(C(=O)NCCCN2CCN(c3ccccc3F)CC2)cc2c(=O)n(C)c3ccccc3c21	18.3*	16.9	-16.6	72.6*	3.5	14.6
CC(C)CCNC(=O)Cn1c(=O)oc2cc(S(=O)(=O)N3CCc4ccccc43)ccc21	-1.0	1.3	34.9*	30.4	-3.6	11.3
COc1ccc(-c2cc(C(F)F)nc(-n3nc(C)cc3C)n2)cc1	0.3	83.0*	-2.2	-12.0	12.0	5.1
CNc1nc(C)c(C(=O)OCC(=O)OC)s1	-0.5	-1.1	5.8	4.8	2.3	10.2
O=C(CSc1nc2ccccc2o1)Nc1ccc(N2CCOCC2)c(Cl)c1	-0.2	1.1	12.1	-3.5	3.1	-9.4
O=C(Nc1ccccn1)C(NS(=O)(=O)c1cccc2nsnc12)c1ccccc1 (centres undefined)	0.4	-1.2	2.0	-12.2	-2.5	16.0

Screening results: PubChem, The Scripps Research Institute Molecular Screening Center
